# Results of several laboratories.
# Read-out: cell growth or viability
SMILES,cell line,test,setting,measurement,value
C=C1C[C@@]23CC[C@H]4[C@@](C)(CCC[C@@]4(C)C(=O)O)[C@@H]2CC[C@@H]1C3,MRC5,MTT,75 h,IC50,99.2 µM
COc1cc(C(=O)c2nc(-c3cccc4c3CC(=O)N4)c[nH]2)cc(OC)c1OC,A-375,MTS,72 h,IC50,0.0275 µM
O=C(Nc1ccccc1)Nc1ccc(Oc2nc3ccccc3n3cnnc23)cc1,MDA-MB-231,MTT,"25 µM, 24 h",viability,70.1%
CN(C)c1ccc(Nc2nc(-c3ccncc3)nc3c2CC(N)CC3)cc1 (stereo not drawn),A-375,MTT,,IC50,12.6 µM
C[C@H](N)C(=O)Nc1ccccc1/N=c1\cc(-c2ccc3c(c2)OCO3)oc2ccccc12,MDA-MB-231,CCK-8,1 µM,inhibition,7.31%
COc1cccc(NC(=O)Nc2ccc(Oc3nc4ccccc4n4cnnc34)cc2)c1,MDA-MB-231,MTT,"100 µM, 24 h",viability,24.6%
Cc1nc(Nc2ncc(C(=O)Nc3c(C)cccc3Cl)s2)cc(N2CC[C@H](O)C2)n1,SU-DHL-1,ATP luminescence,"10 µM, 72 h",inhibition,11%
O=C(Nc1ccc(Cl)cc1)Nc1ccc(Oc2nc3ccccc3n3cnnc23)cc1,MDA-MB-231,MTT,"25 µM, 24 h",viability,77.3%
O=c1[nH]cc(F)c(=O)[nH]1,C32,SRB,72 h,IC50,0.59 µg/mL
Nc1nc2ccc(-c3c/c(=N\c4ccccc4NC(=O)CCN4CCOCC4)c4ccccc4o3)cc2o1,MDA-MB-231,CCK-8,1 µM,inhibition,-0.02%
C[C@H]1CNCCN1c1nccc(-c2noc3c2CCC[C@@]32CCCc3sc(N)c(C#N)c32)n1,A-375,,5 days,EC50,5.01 µM
O=C(Nc1ccccc1/N=c1\cc(-c2ccc3c(c2)OCCO3)oc2cc(F)ccc12)N1CCOCC1,MDA-MB-231,CCK-8,1 µM,inhibition,8.63%
COc1cc(C(=O)c2nc(-c3cccc4cc[nH]c34)c[nH]2)cc(OC)c1OC,A-375,MTS,72 h,IC50,0.0205 µM
Nc1ccccc1/N=c1\cc(-c2ccc3c(c2)OCO3)oc2ccccc12,MDA-MB-231,CCK-8,1 µM,inhibition,2.58%
O=C(Nc1ccc(Oc2nc3ccccc3n3cnnc23)cc1)Nc1cccc(Cl)c1,MDA-MB-231,MTT,"100 µM, 24 h",viability,29.3%
COc1cc(C(=O)c2nc(-c3ccsc3)c[nH]2)cc(OC)c1OC,A-375,MTS,72 h,IC50,0.0432 µM
CCCCC(=O)Nc1ccc(-c2ccc3ncn(CCC)c(=O)c3c2)cn1,MRC5,CCK-8,72 h,IC50,0.48 µM
CNC(=O)c1cc(Oc2ccc(NC(=O)Nc3ccc(Cl)c(C(F)(F)F)c3)cc2)ccn1,MDA-MB-231,MTT,"50 µM, 24 h",viability,16.7%
O=C(Nc1ccccc1/N=c1\cc(-c2ccc3c(c2)OCO3)oc2ccccc12)N1CCNCC1,MDA-MB-231,CCK-8,1 µM,inhibition,2.22%
Cn1nnc2c(C(N)=O)ncn2c1=O,human Astrocyte,MTT,,IC50,2080 µM
COc1cc(C(=O)c2nc(-c3ccncc3)c[nH]2)cc(OC)c1OC,A-375,MTS,72 h,IC50,> 1 µM
NCC(=O)Nc1ccccc1/N=c1\cc(-c2ccc3c(c2)OCO3)oc2ccccc12,MDA-MB-231,CCK-8,1 µM,inhibition,12.4%
COc1cc(C(=O)c2nc(-c3cccc4c3CCN4)c[nH]2)cc(OC)c1OC,A-375,MTS,72 h,IC50,0.022 µM
Oc1cccc(-c2nc(N3CCOCC3)c3oc4ncccc4c3n2)c1,MDA-MB-231,CCK-8,1 µM,inhibition,18.8%
